# Results collected from several papers.
# Each line is one published result; the experiments were not run side by side.
# Target: Receptor-type tyrosine-protein kinase FLT3 (FLT3, Homo sapiens, UniProt P36888)
# One construct used (P36888 27-993): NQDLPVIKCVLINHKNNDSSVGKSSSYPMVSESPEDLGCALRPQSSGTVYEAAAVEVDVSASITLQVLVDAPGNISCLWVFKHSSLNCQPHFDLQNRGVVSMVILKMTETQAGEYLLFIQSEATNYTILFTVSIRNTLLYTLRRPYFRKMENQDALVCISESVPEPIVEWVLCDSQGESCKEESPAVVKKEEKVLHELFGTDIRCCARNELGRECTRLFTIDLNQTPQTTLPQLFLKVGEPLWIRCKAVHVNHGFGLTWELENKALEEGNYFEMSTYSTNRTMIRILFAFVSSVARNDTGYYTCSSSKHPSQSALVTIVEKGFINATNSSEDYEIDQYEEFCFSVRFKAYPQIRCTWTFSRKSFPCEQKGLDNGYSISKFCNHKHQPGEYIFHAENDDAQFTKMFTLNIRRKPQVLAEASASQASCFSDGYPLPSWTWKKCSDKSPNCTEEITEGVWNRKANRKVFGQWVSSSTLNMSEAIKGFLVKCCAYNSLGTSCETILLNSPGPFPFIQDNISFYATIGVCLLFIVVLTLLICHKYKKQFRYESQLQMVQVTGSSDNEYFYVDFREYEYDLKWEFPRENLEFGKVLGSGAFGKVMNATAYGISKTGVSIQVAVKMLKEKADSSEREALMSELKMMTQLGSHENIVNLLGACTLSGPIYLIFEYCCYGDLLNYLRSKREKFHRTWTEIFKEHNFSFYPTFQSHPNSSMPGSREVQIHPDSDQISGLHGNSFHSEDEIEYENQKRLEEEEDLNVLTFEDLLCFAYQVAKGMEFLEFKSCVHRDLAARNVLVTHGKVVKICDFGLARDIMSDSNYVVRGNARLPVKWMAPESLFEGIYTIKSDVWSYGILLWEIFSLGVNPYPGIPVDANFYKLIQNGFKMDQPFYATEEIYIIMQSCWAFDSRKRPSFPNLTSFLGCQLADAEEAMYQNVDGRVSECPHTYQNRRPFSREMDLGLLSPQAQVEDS
SMILES,effect on,mode,method,quantity,result
C[C@H](c1ccnc(Nc2nc3ccc(-c4cc(N(C)C)ncn4)cc3[nH]2)c1)N1CCN(C(=O)CC(F)(F)F)CC1,target engagement in cells,,BRET,EC50,22000 nM
C[C@H](Nc1ccnc(Nc2cccc(-c3cccnc3)c2)n1)C(=O)O,enzyme activity,inhibitor,,IC50,> 23000 nM
CN(C)c1ccc(C=C2C(=O)Nc3ccccc32)cc1,enzyme activity,inhibitor,radiometric,IC50,70 nM
c1cc(Nc2nccc(NC3CCCCC3)n2)cc(-c2ncco2)c1,enzyme activity,inhibitor,,IC50,336 nM
Cc1ccc(C(=O)Nc2ccc(Oc3cc4cnn(C)c4cc3-c3cn[nH]c3)c(F)c2)c(=O)n1-c1ccc(F)cc1,cell growth or viability,,ATP luminescence,IC50,7 nM
Cc1cc(Nc2cc3ncccc3c(N[C@@H]3C[C@H]4CC[C@@H](C3)N4CCC#N)n2)n[nH]1,target engagement in cells,inhibitor,BRET,IC50,2000 nM
COc1ccc2c(Oc3ccc4c(C(=O)Nc5ccccc5N)cccc4c3)ccnc2c1,enzyme activity,inhibitor,,IC50,> 500 nM
CCCNc1ccnc(Nc2cccc(-c3cccnc3)c2)n1,enzyme activity,inhibitor,,IC50,< 6 nM
CN(C)c1ncnc(-c2ccc3nc(Nc4cc(CN5CCN(C(=O)CC(F)(F)F)CC5)ccn4)[nH]c3c2)c1Cl,target engagement in cells,,BRET,EC50,> 50000 nM
Cc1cc(Nc2cc(CN3CCOCC3)c3nc(C)c(Cc4ccc(Cl)cc4F)n3n2)n[nH]1,enzyme activity,inhibitor,TR-FRET,IC50,4 nM
